The test system of one data set is S. typhimurium TA100. The data set is described as follows: Ames test, strain TA100. The data set is classed as cell-based, Salmonella typhimurium.
For another data set, the system named is S. typhimurium TA98. The data set is described as follows: Ames test, strain TA98. The data set is classed as cell-based, Salmonella typhimurium.
The next data set concerns S. typhimurium TA102. The settings on record: TA102 +S9, 5 μg/plate.
A further data set concerns MCF-7 cells. The data set is described as follows: MCF-7 cell proliferation assay. It is filed as cell-based, human. The settings on record: for EC50: Homo sapiens, MCF7. The gist of the method: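 MCF-7 cells exposed to test compound or E2 at six concentrations from 10–12 to 10–7 M in EA-free medium. Proliferation read as MTT product absorbance at 570 nm. Three independent trials, each in triplicate. % RME2 = 100 × (OD test − OD VC)/(max OD E2 − OD VC). EC50 from curve fitting. EEF = EC50 of E2/EC50 of sample. One-way ANOVA with Dunnett's test versus E2 at each concentration.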

Another data set concerns chicken embryo. Description: Chicken embryonic assay. Particulars: egg injection, day 18. The data set is classed as in vivo.
The test system of a further data set is chicken fetal liver. The data set is described as follows: TBARs level. The data set is classed as in vivo. The settings on record: lower dose (0.05 mM: 45–50 μg/kg).
Setting [1] is: higher dose (0.5 mM: 450–500 μg/kg; E2 0.1 mM: 91 μg/kg).
[2] abbreviates: lower dose (0.05 mM: 45–50 μg/kg; E2 0.01 mM: 9.1 μg/kg).

Read-outs that look alike come from different tables or passages of the source.

Take `Nc1ccc2cc3ccccc3cc2c1` [2-AA, reference compound]: the “number of revertants/plate (M ± SD), positive control” value (“number of revertants/plate (M ± SD)” for short) is 941 ± 56 ^e^** revertants/plate with S. typhimurium TA100 (TA100 +S9, 5 μg/plate, control set of luteolin and apigenin); 845 ± 45 ^e^** revertants/plate with S. typhimurium TA100 (TA100 +S9, 5 μg/plate, control set of quercetin and genistein); 846 ± 47 ^e^** revertants/plate in the data set on S. typhimurium TA98 (TA98 +S9, 5 μg/plate, control set of luteolin and apigenin); 806 ± 25 ^e^** revertants/plate in the data set with S. typhimurium TA98 (TA98 +S9, 5 μg/plate, control set of quercetin and genistein); 997 ± 35 ^e^** revertants/plate in the data set with S. typhimurium TA102 (control set of luteolin and apigenin); 757 ± 35 ^e^** revertants/plate with S. typhimurium TA102 (control set of quercetin and genistein).
For the compound `O=[N+]([O-])c1ccc2c(c1)Cc1ccccc1-2` [2-NF, reference compound], the “number of revertants/plate (M ± SD)” value in the data set with S. typhimurium TA98 (TA98 -S9, 1 μg/plate, control set of luteolin and apigenin) is 723 ± 64 ^c^** revertants/plate; in the data set on S. typhimurium TA98 (TA98 -S9, 1 μg/plate, control set of quercetin and genistein), 634 ± 16 ^c^** revertants/plate.
As to `C[C@]12CC[C@@H]3c4ccc(O)cc4CC[C@H]3[C@@H]1CC[C@@H]2O` [E2, 17β-estradiol, reference compound], a half-maximal effect in the data set on MCF-7 cells (EC50) was put at 0.01 nM. In the data set on chicken embryo (setting [1]), the “LSI (liver somatic index)” value was 2.06 ± 0.38%, the “REEW (ratio of embryo to egg weight)” value is listed as 0.38 ± 0.021, the malformation rate was determined as 0.0% and the mortality rate is listed as 33.3%. In addition, in the data set with chicken embryo (setting [1]), the “number of dead chicken embryo” value was 6, the “number of malformation chicken embryo” value was determined as 0, the “weights: embryo” value was 22.89 ± 0.87 g and the “weights: heart” value is 0.18 ± 0.01 g. Further, in the data set with chicken embryo (setting [1]), the “weights: liver” value stood at 0.47 ± 0.07 g. Further, in the data set with chicken embryo (setting [2]), the “LSI (liver somatic index)” value is 2.18 ± 0.01%, the “REEW (ratio of embryo to egg weight)” value was 0.39 ± 0.001, the malformation rate was 0.0% and the mortality rate was determined as 31.8%. Moreover, in the data set with chicken embryo (setting [2]), the “number of dead chicken embryo” value stood at 7, the “number of malformation chicken embryo” value came to 0, the “weights: embryo” value turned out to be 20.24 ± 3.53 g and the “weights: heart” value is given as 0.18 ± 0.03 g. Moreover, the “weights: liver” value in the data set on chicken embryo (setting [2]) worked out at 0.54 ± 0.01 g.
In the case of `[N-]=[N+]=[N-].[Na+]` [NaN3, reference compound], the “number of revertants/plate (M ± SD)” value is given as 860 ± 52 ^d^** revertants/plate in the data set on S. typhimurium TA100 (TA100 -S9, 1 μg/plate, control set of luteolin and apigenin); 743 ± 28 ^d^** revertants/plate with S. typhimurium TA100 (TA100 -S9, 1 μg/plate, control set of quercetin and genistein).
As for `O=c1cc(-c2ccc(O)c(O)c2)oc2cc(O)cc(O)c12` [luteolin], in the data set on MCF-7 cells (EC50 of E2 divided by that of the test compound), the “EEF (estradiol equivalent factor)” value is given as 0.0012. In the data set with MCF-7 cells, this compound registered an EC50 of 8.4 nM. In addition, the “max % RME2” value in the data set on MCF-7 cells (highest % RME2 (relative maximum % E2) in test range 10^–12–10^–7 M) worked out at 26%. In the data set on chicken fetal liver, this compound returned a TBARs value of 142.56 nmol/g. For the same compound, in the data set with chicken embryo (setting [1]), the malformation rate is 11.11%, the “number of dead chicken embryo” value is 7, the “number of malformation chicken embryo” value amounted to 1 and the “weights: embryo” value was 20.70 ± 0.00 g. In addition, in the data set on chicken embryo (setting [1]), the “weights: heart” value is on record as 0.18 ± 0.05 g and the “weights: liver” value was found to be 0.49 ± 0.05 g. Further, in the data set on chicken embryo (setting [2]), the malformation rate is listed as 21.43%, the mortality rate was found to be 12.5%, the “number of dead chicken embryo” value is recorded as 2 and the “number of malformation chicken embryo” value stood at 3. In the data set on chicken embryo (setting [2]), the “weights: embryo” value amounted to 19.75 ± 0.75 g, the “weights: heart” value is reported as 0.19 ± 0.05 g and the “weights: liver” value was 0.44 ± 0.05 g.

The values above are taken from paper PMC8851455 (ACS Omega, 2022).
